Data as given in ChEMBL document CHEMBL4152378, “Discovery of a Branched Peptide That Recognizes the Rev Response Element (RRE) RNA and Blocks HIV-1 Replication” (J Med Chem, 2018).
Calls of active or inactive are those of the source. The rule behind the calls is not given here.

Legend:
[1] = Binding affinity to HIV1 rev response element 2B RNA in presence of 10-fold excess TAR RNA by 2-AP based displacement assay; parameters: species or system Human immunodeficiency virus 1
Procedure, shortened: (§1)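 2-AP-labeled RRE IIB (0.1 μM) refolded at 95 °C 3 min, snap-cooled; titrated with peptide 0–20 μM in 10 mM potassium phosphate, 100 mM KCl, 1 mM MgCl2, 20 mM NaCl, pH 7.0; excitation 310 nm, emission decrease at 372 nm; Kd from Hill fit; at least duplicate, SD. Competition lines include 10-fold excess unlabeled RNA/DNA competitor.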

[2] = Cytotoxicity against HEK293T cells assessed as reduction in cell viability after 48 hrs by MTT assay; assay type: cell-based, HEK-293T; conditions: human
Procedure, shortened: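 MTT run in parallel with the transfected HEK 293T reporter set-up; ~48 h post-transfection MTT (5 mg/mL stock in PBS) added, 4 h at 37 °C; solubilized overnight with 10% SDS/0.01 N HCl; absorbance 570 nm; mean ± SD.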

[3] = test system: Human immunodeficiency virus 1; experiment: Binding affinity to HIV1 RRE RNA in HEK293T cells transfected with HIV1 CMV driven GagPol-RRE plasmid assessed as reduction in Rev-RRE dependent nuclear export by measuring intracellular p24 levels at 70 uM after 48 hrs by ELISA relative to control; assay type: cell-based
Procedure, shortened: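 HEK 293T cells transfected with Rev and CMV-driven GagPol-RRE plasmids plus luciferase control; peptides added 5 h after transfection at 70 μM; cells lysed ~48 h post-transfection and intracellular p24 quantified by ELISA as percent inhibition.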

[4] = Binding affinity to HIV1 rev response element 2B RNA in presence of 10-fold excess no bulge RRE RNA by 2-AP based displacement assay; parameters: species or system Human immunodeficiency virus 1; procedure, shortened: as §1
[5] = Binding affinity to HIV1 rev response element 2B RNA by 2-AP based displacement assay; parameters: species or system Human immunodeficiency virus 1; procedure, shortened: as §1
[6] = test system: Human immunodeficiency virus 1; experiment: Binding affinity to [32P]-labeled HIV-rev response element 2B RNA assessed as protection of upper stem region from cleavage by RNase VI incubated for 10 mins up to 20 uM by autoradiography based nuclease protection assay
Procedure, shortened: (§2)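 5'-32P RRE IIB (10 nM) with 200 nM unlabeled RRE IIB refolded (95 °C 3 min, ice); incubated with peptide 0–20 μM on ice 4 h in 10 mM Tris pH 7, 100 mM KCl, 10 mM MgCl2; digested on ice with RNase V1 (0.002 U, 10 min) or RNase A (20 ng, 1 h); 12% denaturing PAGE, autoradiography.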

[7] = Binding affinity to HIV1 RRE RNA in HEK293T cells transfected with HIV1 CMV driven GagPol-RRE plasmid assessed as reduction in Rev-RRE dependent nuclear export by measuring intracellular p24 levels after 48 hrs by ELISA relative to control; assay type: cell-based; conditions: Human immunodeficiency virus 1, HEK-293T
[8] = Binding affinity to HIV1 rev response element 2B RNA in presence of 10-fold excess RRE DNA by 2-AP based displacement assay; parameters: species or system Human immunodeficiency virus 1; procedure, shortened: as §1
[9] = test system: Human immunodeficiency virus 1; experiment: Binding affinity to [32P]-labeled HIV-rev response element 2B RNA assessed as protection of internal loop region from cleavage by RNase A incubated for 1 hr up to 20 uM by autoradiography based nuclease protection assay; procedure, shortened: as §2
[10] = test system: Human immunodeficiency virus 1; experiment: Binding affinity to HIV1 234 nucleotide NL4-3 5'-RRE RNA assessed as protection of secondary Rev binding sites from cleavage by […] incubated for 1 hr by SHAPE analysis

Kd [1] [nM]	Kd [4] [nM]	Kd [5] [nM]	Activity [6]	IC50 [7] [nM]	Kd [8] [nM]	Activity [9]	Activity [10]	Compound	CC50 at 48 h [2] [nM]	inhibition [3] [%]
3090	2040	880	Active	15400	990	Active	Active	N=C(N)N[C@@H]1C[C@H](C(=O)N[C@@H](Cc2ccc(O)cc2)C(N)=O)N(C(=O)CN(CCNC(=O)[C@H](CCCCNC(=O)c2cnccn2)NC(=O)[C@H](CCCCNC(=O)[C@H]2C[C@@H](N)CN2C(=O)CN(CCNC(=O)CN(CCN)C(=O)Cn2cnc3c(=O)[nH]c(N)nc32)C(=O)Cn2cnc3c(=O)[nH]c(N)nc32)NC(=O)[C@H]2C[C@@H](N)CN2C(=O)CN(CCNC(=O)CN(CCN)C(=O)Cn2cnc3c(=O)[nH]c(N)nc32)C(=O)Cn2cnc3c(=O)[nH]c(N)nc32)C(=O)Cn2cnc3c(=O)[nH]c(N)nc32)C1	135000	> 50
–	–	1120	–	–	–	–	–	N=C(N)N[C@@H]1C[C@H](C(=O)NCCCC[C@H](NC(=O)[C@H]2C[C@@H](NC(=N)N)CN2C(=O)[C@H]2C[C@@H](N)CN2C(=O)[C@H]2C[C@@H](NC(=N)N)CN2)C(=O)N[C@@H](CCCCNC(=O)c2cnccn2)C(=O)N[C@@H](CCCCNC(=O)c2cnccn2)C(=O)NCCN(CC(=O)N[C@@H](Cc2ccc(O)cc2)C(N)=O)C(=O)Cn2cnc3c(=O)[nH]c(N)nc32)N(C(=O)[C@H]2C[C@@H](N)CN2C(=O)[C@H]2C[C@@H](NC(=N)N)CN2)C1	–	> 50
